V1R ag counter: agonists of human V1a receptor, primary screen, counter-screen for OXTR agonist project, fluorescence, CHO-V1R cells | Fluo-8 calcium fluorescence, agonist mode; 0% DMSO, 100% 3 nM vasopressin | Vasopressin V1a receptor (Homo sapiens), P37288 | 320,000 tested, 0.25% active | AID 2797, 2010 | activation, % at 3 µM;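 active = activation above the mean activation of all tested compounds plus 3 SD, per screening run, cut at about 20% in these data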;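 also: signal is peak over basal fluorescence ratio across a 100 second FLIPR read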
Target sequence (P37288 whole entry, looked up): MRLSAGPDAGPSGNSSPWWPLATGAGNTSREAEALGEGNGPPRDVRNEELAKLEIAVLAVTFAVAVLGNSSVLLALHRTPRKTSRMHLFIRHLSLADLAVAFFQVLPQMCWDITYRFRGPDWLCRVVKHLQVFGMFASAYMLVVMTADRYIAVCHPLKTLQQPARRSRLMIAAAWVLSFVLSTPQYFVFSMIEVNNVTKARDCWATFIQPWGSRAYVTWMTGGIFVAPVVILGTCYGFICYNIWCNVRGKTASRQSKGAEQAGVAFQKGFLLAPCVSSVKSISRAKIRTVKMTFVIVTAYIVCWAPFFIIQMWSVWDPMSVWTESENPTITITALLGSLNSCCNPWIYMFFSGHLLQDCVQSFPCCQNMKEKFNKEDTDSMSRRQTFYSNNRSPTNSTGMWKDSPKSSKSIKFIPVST
OXTR potentiate: human OXTR potentiators, primary screen, fluorescence, CHO-OTR cells, Fluo-8 calcium; Oxytocin receptor (Homo sapiens), P30559; Fluo-8 calcium fluorescence, potentiator mode; 0% = oxytocin EC15, 100% = EC100; activation, % at 3 µM; 320,000 tested, 0.061% active;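 active = activation above that plate's cutoff, the mean activation of tested compounds plus 3 SD, cut at about 6.6% in these data, passing the limit was not always enough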
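Measured by – Fluo-8 calcium dye fluorescence · Test system – human OTR in CHO cells · Dosing – one concentration, 3.0 µM compound · Controls – EC15 oxytocin alone as 0%, 75 nM oxytocin as 100% · Evaluation – normalized max/min fluorescence ratio, % activation · Timing – 6 min pre-incubation, 100 s read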
TAAR1 agonist: human TAAR1 agonists, primary screen, Fluo-8 calcium fluorescence, CHO RD-HGA16 cells; 360,000 tested, 0.99% active; Trace amine-associated receptor 1 (Homo sapiens), Q96RJ0; AID 624467, 2012; vehicle wells 0%, saturating PEA agonist 100%; activation, % at 3 µM;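 active = activation above the mean activation of all test compounds in the run plus 3 SD, cut at about 38% in these data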
Target sequence (Q96RJ0 whole entry, looked up): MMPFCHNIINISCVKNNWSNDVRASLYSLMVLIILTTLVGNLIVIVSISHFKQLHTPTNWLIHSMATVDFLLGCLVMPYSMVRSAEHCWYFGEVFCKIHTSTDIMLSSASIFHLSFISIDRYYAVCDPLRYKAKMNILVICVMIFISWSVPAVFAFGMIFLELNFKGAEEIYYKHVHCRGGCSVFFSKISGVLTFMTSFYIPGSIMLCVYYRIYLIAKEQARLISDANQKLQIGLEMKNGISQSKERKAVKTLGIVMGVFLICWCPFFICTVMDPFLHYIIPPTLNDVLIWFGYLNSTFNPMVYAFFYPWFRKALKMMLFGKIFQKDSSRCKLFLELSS
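Assay system – CHO-derived RD-HGA16 cells with stable Gα16 and human TAAR1 · Compound dosing – one-point dosing at 3 µM (nominal) · Incubation – 17-24 h seeding, 75 min 37 °C dye, 30 min RT · Measured by – kinetic Fluo-8 calcium fluorescence · Control set – DMSO vehicle as 0%, PEA at EC100 as 100% · Repeats – single well for each compound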
TAAR1 antagonist: human TAAR1 antagonists, primary screen, Fluo-8 calcium fluorescence, CHO RD-HGA16 cells; Trace amine-associated receptor 1 (Homo sapiens), Q96RJ0; antagonist; inhibition, % at 3 µM; 360,000 tested, 1.5% active; AID 624466, 2012;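 active = inhibition above a per-plate cutoff, the mean inhibition of test compounds on that plate plus 3 SD, cut at about 49% in these data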
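Test system: hTAAR1-expressing CHO RD-HGA16 cells, Gα16-coupled; Probe or stimulus: EC80 β-phenethylamine stimulus; Compound dosing: single nominal final test compound concentration of 3 µM; Timing: 140 s kinetic read after compound, 140 s after agonist; Signal: Fluo-8 calcium-sensitive fluorescence; Measure: % inhibition of agonist calcium response; Controls: DMSO and EC80 PEA controls.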
OXTR ag: human OXTR agonists, primary screen, fluorescence, CHO-OTR cells, Fluo-8 calcium; activation, % at 3 µM; AID 2435, 2010; Oxytocin receptor (Homo sapiens), P30559; 320,000 tested, 0.32% active; Fluo-8 calcium fluorescence; normalized: DMSO 0%, oxytocin 100%;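 active = activation above the mean of all tested compounds plus 3 SD, cutoff set per screening run, cut at about 20% in these data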;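 also: peak over basal fluorescence ratio from a 100 s FLIPR kinetic read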
TAAR1 ag confirm: human TAAR1 agonists, retest of hits, confirmation, Fluo-8 calcium fluorescence, CHO RD-HGA16 cells | shares compounds with TAAR1 agonist | scaled: DMSO 0%, maximal phenethylamine 100% | activation, % at 3 µM | 2,400 tested, 82% active | AID 651783, 2012;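 active = activation above a cutoff set at the run's mean compound activation plus 3 SD, cut at about 39% in these data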
Ga16 ag counter: nonselective calcium mobilization agonists, CHO-Ga16 cells, counter-screen for hTAAR1 agonist project, cell-based, fluorescence, CHO-Ga16 parental line; activation, % at 3 µM; shares compounds with TAAR1 agonist; Fluo-8 calcium fluorescence; normalized to maximal ATP response, DMSO zero; 2,400 tested, 50% active; AID 651787, 2012;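 active = activation above the run cutoff, the mean activation over all tested wells plus 3 SD, cut at about 12% in these data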
TAAR1 desensitize: TAAR1 desensitization by agonist hits, confirmation, counter-screen for TAAR1 agonist project, cell-based, fluorescence, tachyphylaxis | CHO RD-HGA16 hTAAR1, Fluo-8 calcium, beta-PEA response inhibition | shares compounds with TAAR1 agonist | 2,400 tested, 46% active | inhibition, % at 3 µM | AID 651951, 2012;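 active = inhibition above the run cutoff, the mean inhibition of all test compounds plus 3 SD, cut at about 49% in these data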;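 also: beta-PEA stimulus applied at its EC80; loss of beta-PEA calcium signal after compound pretreatment read as receptor desensitization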
Ga16 nonsel ant: inhibition of ATP-evoked calcium response in CHO-Ga16 cells, counter-screen for TAAR1 agonist project, cell-based, fluorescence; shares compounds with TAAR1 agonist; CHO-Ga16 ATP-induced calcium, Fluo-8 fluorescence; inhibition, % at 3 µM; 2,400 tested, 39% active; AID 651952, 2012;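 active = inhibition above the plate's mean compound inhibition plus 3 SD, computed per plate, cut at about 22% in these data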
Large screens that a line does not name were inactive (follow-up assays come after a bar, where shown). Rows were chosen to be rich in hits. Some 2.3% of all compounds tested hit in one or more screens of this group.

CCOC(=O)c1[nH]c2ccc(OC)cc2c1NC(=O)CN1CCN(c2ccccn2)CC1	none (no result: TAAR1 agonist, TAAR1 antagonist)
O=C1Nc2ccccc2/C1=C\C(=O)c1ccccc1	none
CC(=O)N1CCOc2ccc(S(=O)(=O)N3CC(C)CC(C)C3)cc21 (stereo unspecified)	none
O=C(Cn1ccc(NC(=O)OCc2ccccc2)nc1=O)NCCN1CCOCC1	none
COc1ccc2c(c1)C=C(CN1CCC(CO)(CCc3ccccc3)CC1)CO2	none
c1ccc(C[C@H]2CN=C(Nc3ccccc3)N2CCCC2CCCCC2)cc1	TAAR1 agonist 47 | TAAR1 ag confirm inactive | Ga16 ag counter inactive | TAAR1 desensitize inactive | Ga16 nonsel ant inactive
Nc1nc(SCC(=O)NCCc2ccccc2)[nH]c(=O)c1-c1ccccc1	TAAR1 agonist 62.2 | TAAR1 ag confirm 53.1 | Ga16 ag counter inactive | TAAR1 desensitize inactive | Ga16 nonsel ant inactive
O=C(CCCCCn1c(=S)[nH]c2ccc(N3CCOCC3)cc2c1=O)NCCc1ccccc1	TAAR1 agonist 55 | TAAR1 ag confirm 70 | Ga16 ag counter inactive | TAAR1 desensitize inactive | Ga16 nonsel ant inactive
CC(C)(C)CN1CCNC(=O)C1CC(=O)NCCc1ccccc1C(F)(F)F (stereo unspecified)	none
CCN(CC)CCCNC(=O)c1cc(-c2ccccc2)c(N2CCCCC2)s1	TAAR1 agonist 53 | TAAR1 ag confirm 55 | Ga16 ag counter 34 | TAAR1 desensitize inactive | Ga16 nonsel ant inactive
O=C(Nc1ccccc1N1CCCC1)c1cccc(S(=O)(=O)N2CCOCC2)c1	none
CCOc1cccc2c1OC1(C)CC2NC(=O)N1c1cccc(C(=O)NCc2ccccn2)c1 (stereo unspecified)	none
CCCCc1cc(=O)oc2cc(OCC(=O)NCC3CCC(C(=O)O)CC3)ccc12 (stereo unspecified)	none
COc1cc(/C=c2\s/c(=C(/C#N)C(=O)N3CCCC3)n(-c3ccccc3)c2=O)ccc1O	TAAR1 agonist 74.8, TAAR1 antagonist 76.0 | TAAR1 ag confirm inactive | Ga16 ag counter 33.9 | TAAR1 desensitize 63.7 | Ga16 nonsel ant 53.9
O=C(CCC(=O)N(CC(=O)NC1CCCC1)c1cccc(F)c1)Nc1nccs1	none
C=C1C(=O)N(C)CCC1C(CC)C(=O)OC (stereo unspecified)	none (no result: V1R ag counter, OXTR potentiate, OXTR ag)
CN1CCN(c2ccc(NC(=O)COc3ccccc3[N+](=O)[O-])cc2)CC1	none
O=C(Cc1ccc(Cl)c(Cl)c1)Nc1ccccc1N1CCOCC1	none
CN(CCCN1CCCCC1)C(=O)CCc1nnc(C2CCCCC2)o1	none
Cc1cc2nc(NCCCO)n(CC(=O)c3cc(C(C)(C)C)c(O)c(C(C)(C)C)c3)c2cc1C	TAAR1 agonist 49 | TAAR1 ag confirm 53 | Ga16 ag counter 30 | TAAR1 desensitize inactive | Ga16 nonsel ant 34
C=CCN=C1NC(c2ccccc2)C(C(=O)OC)=C(C)N1Cc1cccc(C(F)(F)F)c1 (stereo unspecified)	TAAR1 agonist 116, TAAR1 antagonist 87 (no result: V1R ag counter, OXTR potentiate, OXTR ag) | TAAR1 ag confirm 92 | Ga16 ag counter 61 | TAAR1 desensitize 81 | Ga16 nonsel ant 67
Nc1[nH]c(C(=O)c2ccccc2)c(-c2ccccc2C(F)(F)F)c1C(=O)NCCc1cccs1	TAAR1 agonist 48 (no result: V1R ag counter, OXTR potentiate, OXTR ag) | TAAR1 ag confirm inactive | Ga16 ag counter inactive | TAAR1 desensitize inactive | Ga16 nonsel ant inactive
Cc1nc2scc(C)n2c(=O)c1S(=O)(=O)NCc1ccc(F)cc1	none
c1ccc(CCNc2ncnc3nc[nH]c23)cc1	TAAR1 agonist 71 | TAAR1 ag confirm 89 | Ga16 ag counter inactive | TAAR1 desensitize 82 | Ga16 nonsel ant inactive
O=C(CN1CCc2ccccc2C1)c1cccs1	TAAR1 agonist 75 | TAAR1 ag confirm 86 | Ga16 ag counter inactive | TAAR1 desensitize inactive | Ga16 nonsel ant inactive
O=C(NCN1CCc2ccccc2C1)c1cnccn1	TAAR1 agonist 95, TAAR1 antagonist 57 | TAAR1 ag confirm 88 | Ga16 ag counter inactive | TAAR1 desensitize 65 | Ga16 nonsel ant inactive
O=C1N[C@@H](c2ccccc2)COC(=O)[C@H](Cc2ccc(F)cc2)C/C=C\C[C@H]1CC(=O)N(CCO)Cc1ccccc1	none (no result: V1R ag counter, OXTR potentiate, OXTR ag)
Cc1cc(C)cc(NC(=O)Nc2cccnc2)c1	none (no result: V1R ag counter, OXTR potentiate, OXTR ag)
CCN(CCn1cccn1)C(=O)CC1C(=O)NCCN1CC1CCCCC1 (stereo unspecified)	none
Cc1ccc(NS(=O)(=O)c2ccc(C(=O)NCC(c3ccco3)N(C)C)cc2)cc1 (stereo unspecified)	V1R ag counter 26, TAAR1 agonist 105, TAAR1 antagonist 54, OXTR ag 27 | TAAR1 ag confirm 108 | Ga16 ag counter 49 | TAAR1 desensitize 65 | Ga16 nonsel ant 33
Nc1ncnc2c1ncn2[C@@H]1O[C@H](COP(=O)(O)O)[C@@H](O)[C@H]1O	none
CC(C)(C)OC(=O)NCCCCCNC(=O)c1[nH]cnc1C(=O)N[C@@H](CCCCNC(=O)OC(C)(C)C)C(=O)OC(C)(C)C	none (no result: TAAR1 agonist, TAAR1 antagonist)
Cc1cc(C)n2nc(C(=O)NCCc3ccccc3)nc2n1	TAAR1 agonist 63 | TAAR1 ag confirm 54 | Ga16 ag counter inactive | TAAR1 desensitize inactive | Ga16 nonsel ant inactive
Cc1sc(NC(=O)c2ccco2)c(C(c2cccnc2)N2CCC(C)CC2)c1C (stereo unspecified)	TAAR1 agonist 62 | TAAR1 ag confirm 54 | Ga16 ag counter 22 | TAAR1 desensitize inactive | Ga16 nonsel ant 23

Source: PubChem (The Scripps Research Institute Molecular Screening Center)
